Data set [1] has as its target T1, μ-opioid receptor (Cavia porcellus, UniProt P97266). Briefly: Electrically stimulated guinea-pig ileum. Also noted: species or system guinea pigs.
For data set [2], the system named is mice. Briefly: Behavioural observation after icv injection. The data set is classed as in vivo.
Data set [3] can be described thus: Enzymatic degradation in brain homogenate. Type of data set: in vitro ADME. The conditions noted are these: 2 h, preliminary.
Data set [4] relates to mice. Description: Hot-plate test after icv injection. The data set is classed as in vivo, Swiss-Webster mice. Put shortly: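 Male Swiss-Webster mice (20–25 g); test compound in saline, 5 μL icv at bregma (needle 2.3–3 mm deep), placement checked after sacrifice. Latency to jump, lick or shake hind paws on a 55 °C plate at 10 min post-injection, then every 10 min; baseline 5–10 sec, cutoff 30 sec.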
Background: Hot-plate and tail-flick tests time the reaction to a heat stimulus.

Data set [5] is described as follows: Enzymatic degradation in plasma. Type of data set: in vitro ADME. The conditions noted are these: 4 h, preliminary.
Data set [6] has as its system mice. Briefly: Tail-flick test after icv injection. The data set is classed as in vivo, Swiss-Webster mice. Summed up:
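Radiant heat on the dorsal tail surface of male Swiss-Webster mice (20–25 g), with latency to tail removal timed. Baseline 2–3 sec, cutoff 8 sec. Readings start 10 min after icv test compound (5 μL saline at bregma) and repeat every 10 min.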

The target in data set [7] is T2, δ-opioid receptor (Mus musculus, UniProt P32300). Description: Electrically stimulated mouse vas deferens. The settings on record: MVD.
The next data set addresses μ-opioid receptors (Rattus norvegicus, UniProt P33535). The settings on record: read-out: Receptor affinity Ki^μ; reference compounds; ref Balboni et al.[5]; cited from earlier work.
Data set [8] concerns the target T2, δ-opioid receptor. The conditions noted are these: ref Balboni et al.[5], cited from earlier work.
Data set [9] concerns the target T1, μ-opioid receptor. The settings on record: read-out: GPI IC50; μ agonism; ref Balboni et al.[5]; cited from earlier work.
The next data set addresses δ-opioid receptors (Rattus norvegicus, UniProt P33533). The settings on record: ref Balboni et al.[5], cited from earlier work; for Ki: read-out: Receptor affinity Ki^δ, reference compounds.
The mark [10] stands for this setting: 10 μg/mouse icv, sc naltrindole 3 mg/kg, naloxone 10 mg/kg 20 min before.

Like-named read-outs stand apart in the source and are kept apart here. Where a SMILES comes first, the peptide text is derived from it. [ ]: non-standard residue; d: D form. The star is where a group is joined. Dmt = Cc1cc(O)cc(C)c1C[C@H](N)C(=O)O; Tic = O=C(O)[C@@H]1Cc2ccccc2CN1; NHBn = c1ccc(CN*)cc1

Chain of δ-opioid receptors (P33533 whole entry): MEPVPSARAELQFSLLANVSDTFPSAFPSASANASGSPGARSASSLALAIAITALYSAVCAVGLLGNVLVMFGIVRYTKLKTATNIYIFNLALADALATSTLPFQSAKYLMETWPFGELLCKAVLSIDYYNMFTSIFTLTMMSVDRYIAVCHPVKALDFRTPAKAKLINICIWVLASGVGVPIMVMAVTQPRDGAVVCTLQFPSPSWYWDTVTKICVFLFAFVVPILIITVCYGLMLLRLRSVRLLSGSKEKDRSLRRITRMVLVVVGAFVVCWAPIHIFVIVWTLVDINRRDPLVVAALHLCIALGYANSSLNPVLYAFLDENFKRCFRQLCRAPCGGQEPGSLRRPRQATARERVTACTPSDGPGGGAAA
T2 sequence (P32300 whole entry): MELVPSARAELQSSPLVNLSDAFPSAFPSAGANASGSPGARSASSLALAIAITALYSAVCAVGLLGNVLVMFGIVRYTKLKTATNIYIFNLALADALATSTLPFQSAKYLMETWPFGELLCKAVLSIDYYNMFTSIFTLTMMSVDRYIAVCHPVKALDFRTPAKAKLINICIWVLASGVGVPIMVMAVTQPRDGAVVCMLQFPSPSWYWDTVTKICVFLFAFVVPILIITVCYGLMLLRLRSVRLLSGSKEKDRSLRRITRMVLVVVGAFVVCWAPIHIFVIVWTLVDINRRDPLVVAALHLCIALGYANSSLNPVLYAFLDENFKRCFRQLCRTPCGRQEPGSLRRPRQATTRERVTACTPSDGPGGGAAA
T1 sequence (P97266 whole entry, looked up): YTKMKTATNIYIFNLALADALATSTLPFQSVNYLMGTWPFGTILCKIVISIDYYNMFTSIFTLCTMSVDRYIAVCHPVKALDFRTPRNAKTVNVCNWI
Chain of μ-opioid receptors (P33535 whole entry): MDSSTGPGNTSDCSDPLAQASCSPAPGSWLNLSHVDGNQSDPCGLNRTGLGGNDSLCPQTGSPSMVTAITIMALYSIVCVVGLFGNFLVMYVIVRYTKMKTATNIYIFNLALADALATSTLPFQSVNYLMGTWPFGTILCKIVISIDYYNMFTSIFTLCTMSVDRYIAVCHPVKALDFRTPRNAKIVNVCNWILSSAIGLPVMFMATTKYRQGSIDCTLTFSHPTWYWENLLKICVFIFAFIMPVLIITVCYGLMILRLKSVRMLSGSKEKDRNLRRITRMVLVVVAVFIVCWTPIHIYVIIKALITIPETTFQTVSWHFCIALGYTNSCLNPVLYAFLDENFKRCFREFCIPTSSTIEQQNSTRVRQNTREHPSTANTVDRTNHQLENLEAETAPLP

In general, IC50 refers to the midpoint of a concentration-inhibition curve. Molecule `Cc1cc(O)cc(C)c1C[C@H](N)C(=O)N1Cc2ccccc2C[C@H]1C(=O)N[C@@H](CC(=O)O)C(=O)N(C)c1ccccc1` [Compound 8, H-Dmt-Tic-Asp-N(Me)-Ph] registered an IC50 at μ-opioid receptor [1] greater than 10000 nM.

Consider `Cc1cc(O)cc(C)c1C[C@H](N)C(=O)N1Cc2ccccc2C[C@H]1C(=O)N[C@H](CC(=O)O)C(=O)N(C)c1ccccc1` [Compound 9, H-Dmt-Tic-D-Asp-N(Me)-Ph], for which, at μ-opioid receptor [1], the IC50 was greater than 10000 nM.

Regarding `Cc1cc(O)cc(C)c1C[C@H](N)C(=O)N1Cc2ccccc2C[C@H]1C(=O)N[C@@H](CC(=O)O)c1nc2ccccc2n1C` [Compound 10, H-Dmt-Tic-NH-(S)CH(CH2-COOH)-Bid(N^1-Me)], in the data set on mice [2] (highest doses), the Convulsions entry was “convulsions”. In addition, in the data set on mice [2] (same dose), the “Behavioural effects in mice” value is “sedated, quiet, easily handled, and moving slowly if at all”. For the same molecule, the “Stability to enzymic degradation” value in data set [3] and in [5] was “fully stable” throughout. For the same molecule, the “Reversal of analgesia by naltrindole and naloxone, hot-plate test” value with mice [4] (setting [10]) was “not in the hot-plate test”. In the data set with mice [4] (icv injection, mice, Figure 1), the “Analgesic effect, hot-plate test” value is on record as “dose dependent analgesic effect”. Also, the “Reversal of analgesia by naltrindole and naloxone, tail-flick test” value in the data set on mice [6] (setting [10]) is “reversed”. Also, in the data set on mice [6] (icv injection, mice, Figure 1), the “Analgesic effect, tail-flick test” value is reported as “dose dependent analgesic effect”. Further, at μ-opioid receptor [1] (GPI), the “μ agonism relative to 4” value stood at 1.7 fold.

Regarding `Cc1cc(O)cc(C)c1C[C@H](N)C(=O)N1Cc2ccccc2C[C@H]1C(=O)N[C@H](CC(=O)O)c1nc2ccccc2n1C` [Compound 11, H-Dmt-Tic-NH-(R)CH(CH2-COOH)-Bid(N^1-Me)], the IC50 on μ-opioid receptor [1] was greater than 10000 nM.

For the molecule `Cc1cc(O)cc(C)c1C[C@H](N)C(=O)N1Cc2ccccc2C[C@H]1C(=O)N[C@@H](CC(=O)O)C(=O)NCc1ccccc1` [Compound 13, H-Dmt-Tic-Asp-NH-Bzl] (H-[Dmt]-[Tic]-Asp-NHBn), the “δ antagonist activity, lower than 2” value on δ-opioid receptor [7] was determined as 5 fold.

One may read the Ki as a measure of affinity in units of concentration, obtained from inhibition or displacement. For the molecule H-Dmt-Tic-Gly-NH-Bzl [Compound 2], the Ki at μ-opioid receptors was 0.16 nM. Moreover, the “MVD pA2” value at δ-opioid receptor [8] (δ antagonism) is reported as 9.25. For the same molecule, the IC50 at μ-opioid receptor [9] was 2.69 nM. In addition, on δ-opioid receptors, the Ki is 0.031 nM and the “Selectivity Ki^μ/Ki^δ” value is reported as 5.

As for H-Dmt-Tic-Gly-NH-Ph [Compound 1], the Ki on μ-opioid receptors was 0.16 nM; on δ-opioid receptors, 0.042 nM. For the same molecule, the IC50 on δ-opioid receptor [8] (read-out: MVD IC50, δ agonism) is 3.02 nM; at μ-opioid receptor [9], 2.57 nM. Besides, the “Selectivity Ki^μ/Ki^δ” value at δ-opioid receptors is 4.
